Consider 1 compound from ChEMBL document CHEMBL2057168, “(1aR,5aR)1a,3,5,5a-Tetrahydro-1H-2,3-diaza-cyclopropa[a]pentalene-4-carboxylic acid (MK-1903): a potent GPR109a agonist that lowers free fatty acids in humans” (J Med Chem, 2012).

A short description of data set [1]: Tmax in human at 175 mg, po QID administered on day 1 followed by 2-days wash out period after which dosing continued up to day 11 measured on day 1. It counts as ADME, organism-based. To be noted: in vivo. An outline of the steps: (§1)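 Double-blind, placebo-controlled, randomized multiple oral dose study in healthy male volunteers (cohorts of eight; six active, two placebo). Dose given on day 1, then a two-day washout, then dosing days 4–11; for the QD arm, subjects were titrated over days 1–4. Venous plasma sampled predose and 0.5, 1, 1.5, 2, 4, 6, 8, 10, 12 h postdose on days 1, 4 and 11. Tmax reported as median (min–max).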

A short description of data set [2]: Cmax in human at 150 mg, po BID administered on day 1 followed by 2-day wash out period after which dosing continued up to day 11 measured on day 1. It counts as ADME, organism-based. More on the design: dose 150 mg, route oral. The note with it: in vivo. Put shortly: (§2)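 Double-blind, placebo-controlled, randomized dose-escalation study in healthy male volunteers, six cohorts of eight (six active, two placebo). Oral dose on day 1, two-day washout, then dosing days 4–11; the 200 mg qd cohort was titrated over days 1–4. Venous blood taken predose and at 0.5–12 h on days 1, 4 and 11; plasma drug measured. τ 12 h (bid), 24 h (qd), 8 h (tid), 6 h (qid).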

Data set [3] has as its system Homo sapiens. The experiment in a line: Antidyslipidemic activity in dyslipidemia patient assessed as change in triglyceride level at 150 mg administered TID during four week study relative to control. The format is functional.
For data set [4], the target named is Cytochrome P450 2D6 (Homo sapiens, UniProt P10635). Kind of data set: Activity at CYP2D6. The format is ADME.
Data set [5] is described as follows: Drug excretion in human urine assessed as unchanged drug at 50 to 150 mg, po BID in administered on day 1 followed by 2-days wash out period after which dosing continued up to day 11. The format is ADME, organism-based. The note with it: read-out: Ae.
The nature of data set [6]: Cmax in human at titreated po dose administered from day 1 to 4 followed by 200 mg, po QD administered up to day 11 measured on day 11. The format is ADME, organism-based. Further details: dose 200 mg, route oral. The note with it: in vivo. An outline of the steps: (§3)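 Healthy male volunteers took part in a double-blind, randomized, placebo-controlled dose-escalation study, with cohorts of 8 (6 on drug, 2 on placebo). Each subject got an oral dose on day 1, then a 2-day washout, then dosing on days 4–11. The 200 mg qd group was titrated over days 1–4. Venous plasma was sampled predose and 0.5–12 h postdose on days 1, 4 and 11, and predose on days 5–10 for troughs.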

A short description of data set [7]: Cmax in human at 175 mg, po QID administered on day 1 followed by 2-days wash out period after which dosing continued up to day 11 measured on day 11. To be noted: in vivo. The format is ADME, organism-based. Further details: dose 175 mg, route oral. Put shortly: as §3
Data set [8] in a line: Cmax in human at 150 mg, po BID administered on day 1 followed by 2-day wash out period after which dosing continued up to day 11 measured on day 11. Further details: dose 150 mg, route oral. To be noted: in vivo. It counts as ADME, organism-based. An outline of the steps:
as §3

A short description of data set [9]: AUC (0 to 12 hrs) in human at 150 mg, po BID administered on day 1 followed by 2-day wash out period after which dosing continued up to day 11 measured on day 11. The format is ADME, organism-based. More on the design: dose 150 mg, time < 12 hr, route oral. To be noted: plasma. Put shortly: as §2
Data set [10] concerns Homo sapiens. The experiment in a line: Antidyslipidemic activity in human assessed as decrease in free fatty acid level 150 mg, po TID administered on day 1 followed by 2-days wash out period after which dosing continued up to day 11 measured on day 4 and 11. The format is functional, organism-based. Put shortly: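 Healthy male volunteers in a randomized, double-blind, placebo-controlled multiple-dose study, six active and two placebo subjects per cohort. Oral dosing on day 1, two-day washout, then days 4–11, with titration over days 1–4 for the qd arm.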

The target in data set [11] is T1, Cytochrome P450 2C8 (Homo sapiens, UniProt P10632).
T1 sequence (P10632 whole entry): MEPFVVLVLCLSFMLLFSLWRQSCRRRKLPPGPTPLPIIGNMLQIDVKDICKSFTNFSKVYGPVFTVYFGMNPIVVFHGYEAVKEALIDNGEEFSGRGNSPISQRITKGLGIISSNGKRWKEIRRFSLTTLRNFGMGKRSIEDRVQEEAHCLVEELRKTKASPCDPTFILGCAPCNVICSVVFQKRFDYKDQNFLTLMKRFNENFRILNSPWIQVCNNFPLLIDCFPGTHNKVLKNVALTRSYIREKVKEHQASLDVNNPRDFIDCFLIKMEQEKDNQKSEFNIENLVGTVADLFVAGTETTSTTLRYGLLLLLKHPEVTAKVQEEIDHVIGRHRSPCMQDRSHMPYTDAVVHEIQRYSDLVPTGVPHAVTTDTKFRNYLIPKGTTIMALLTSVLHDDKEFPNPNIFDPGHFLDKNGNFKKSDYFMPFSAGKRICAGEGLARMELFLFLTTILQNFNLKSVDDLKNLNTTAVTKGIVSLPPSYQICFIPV
The experiment in a line: Activity at CYP2C8. The format is ADME.

Data set [12] relates to Homo sapiens. Kind of data set: Toxicity in po dosed human assessed as occurrence of flushing administered as single dose. It counts as organism-based. The note with it: in vivo. An outline of the steps: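 Healthy human volunteers received single oral doses. Flushing was recorded as a subject-reported adverse event and scored with a flushing symptoms questionnaire. It was compared qualitatively against a 1 g Niaspan dose.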

A short description of data set [13]: AUC (0 to 12 hrs) in human at 50 mg, po BID administered on day 1 followed by 2-day wash out period after which dosing continued up to day 11 measured on day 4. Further details: time < 12 hr, dose 50 mg, route oral. To be noted: plasma. It counts as ADME, organism-based. An outline of the steps:
as §2

The nature of data set [14]: Cmin in human at 150 mg, po BID administered on day 1 followed by 2-day wash out period after which dosing continued up to day 11 measured on day 4 at 12 hrs. To be noted: in vivo, read-out: Cmin. It counts as ADME, organism-based. Put shortly:
as §3

Data set [15] is described as follows: Apparent half life in human at 175 mg, po QID administered on day 1 followed by 2-days wash out period after which dosing continued up to day 11 measured on day 11. It counts as ADME, organism-based. The note with it: in vivo, read-out: t1/2(app) (converted). An outline of the steps:
as §2

Data set [16] is described as follows: AUC (0 to 6 hrs) in human at 175 mg, po QID administered on day 1 followed by 2-days wash out period after which dosing continued up to day 11 measured on day 11. It counts as ADME, organism-based. More on the design: time < 6 hr, dose 175 mg, route oral. To be noted: plasma. Put shortly:
as §2

The nature of data set [17]: Cmax in human at 150 mg, po TID administered on day 1 followed by 2-days wash out period after which dosing continued up to day 11 measured on day 1. It counts as ADME, organism-based. More on the design: dose 150 mg, route oral. To be noted: in vivo. An outline of the steps:
as §3

For data set [18], the system named is Rhesus monkey. Kind of data set: Dose normalized Cmax in po dosed rhesus monkey. It counts as ADME, organism-based, Macaca mulatta. The note with it: in vivo.
Data set [19] is described as follows: Tmax in human at titreated po dose administered from day 1 to 4 followed by 200 mg, po QD administered up to day 11 measured on day 4. The format is ADME, organism-based. The note with it: in vivo. Put shortly:
as §1

The nature of data set [20]: Terminal half life in Sprague-Dawley rat at 2 mg/kg, iv. Further details: dose 2 mg/kg, route intravenous. The note with it: in vivo, read-out: beta t1/2 (converted). The format is ADME, organism-based. An outline of the steps: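 Male Sprague-Dawley rats were dosed at 10 mg/kg po or 2 mg/kg iv in 80% PEG400/20% phosphate-buffered saline, fasted overnight before the oral dose. Jugular blood was sampled serially from 0.25 to 21 h over 24 h, and heparinized plasma was prepared. Drug was assayed by HPLC/MS/MS (quantitation range 1–2000 ng/mL).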

For data set [21], the system named is Homo sapiens. The experiment in a line: Toxicity in human assessed as occurrence of flushing at 10 to >10 mg administered for 1 to 2 days as divided dose. It counts as organism-based. To be noted: in vivo. Put shortly:
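Healthy volunteers scored subject-reported flushing with a flushing symptoms questionnaire after single oral doses and during repeat divided daily dosing.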

Data set [22] in a line: Tmax in human at 150 mg, po BID administered on day 1 followed by 2-day wash out period after which dosing continued up to day 11 measured on day 4. To be noted: in vivo. The format is ADME, organism-based. Put shortly: as §1
Data set [23] in a line: Cmin in human at titreated dose from day 1 to 4 followed by 200 mg, po QD administered up to day 11 measured on day 11 at 12 hrs. It counts as ADME, organism-based. The note with it: in vivo, read-out: Cmin. An outline of the steps: as §3

Calls of active or inactive are those of the source. The calls are words filed in the database; no cut-off is given here.

Cytochrome P450 2D6, sequence (P10635 whole entry): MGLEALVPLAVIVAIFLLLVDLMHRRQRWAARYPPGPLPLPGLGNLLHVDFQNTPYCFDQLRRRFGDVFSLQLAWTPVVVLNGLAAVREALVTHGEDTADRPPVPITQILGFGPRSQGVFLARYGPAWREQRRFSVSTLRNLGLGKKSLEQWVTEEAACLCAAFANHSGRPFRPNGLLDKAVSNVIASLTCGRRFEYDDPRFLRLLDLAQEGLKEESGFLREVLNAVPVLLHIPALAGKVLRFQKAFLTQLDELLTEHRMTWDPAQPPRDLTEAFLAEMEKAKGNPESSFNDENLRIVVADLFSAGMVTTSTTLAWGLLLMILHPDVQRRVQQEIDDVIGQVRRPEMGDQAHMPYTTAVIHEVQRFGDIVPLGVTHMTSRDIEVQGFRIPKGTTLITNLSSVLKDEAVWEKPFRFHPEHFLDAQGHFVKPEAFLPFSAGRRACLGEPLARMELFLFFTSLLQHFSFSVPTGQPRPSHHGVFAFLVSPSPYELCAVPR

As a reminder, the Tmax is the time at which the peak concentration occurs. A word on the Cmax: it is the highest concentration seen after dosing. A word on the AUC: it is concentration integrated over time. With `O=C(O)c1n[nH]c2c1C[C@H]1C[C@@H]21`, the values for the time of peak concentration (Tmax) in data set [1], in data set [19] and in data set [22] were 1.25 h, 1.5 h and 1.5 h, respectively. Moreover, the Cmax in [2] turned out to be 41.2 nM; in data set [6] it was 49.8 nM; in data set [7] it was 56 nM; in data set [8], 27.7 nM; in [17] it was 48400 nM. For the same compound, the Activity in [3] is on record as -10.3%; in data set [4], “Not Active”; in data set [11], “Not Active”; in [21], “Non-toxic”. The dose excreted in data set [5] amounted to 70%. In addition, the AUC at 12 h was 0.0788 µM·h in data set [9] and 0.0261 µM·h in data set [13]. Moreover, the outcome in [10] was Active. The MTD in data set [12] was 200 mg. For the same compound, the values for the concentration at 12 h in [14] and in data set [23] were 0.241 nM and 0.273 nM, respectively. Besides, the half-life is 6 h in data set [15] and 2.4 h in [20]. Further, in [16], the AUC at 6 h came to 0.123 µM·h. The same compound gave a Cmax/dose in data set [18] of 5.1 µM·kg/mg.
